Laboratory results: publication PMC10520345 (Current Research in Microbial Sciences, 2023)

How the values were obtained:
[1] = system: CV-A7; test: Plaque reduction assay, CV-A7; format: cell-based, Coxsackievirus A7; conditions: read-out: IC50 against CV-A7 in plaque reduction assay
Method in brief: (§1)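 Confluent RD or Vero monolayers were infected with coxsackievirus for 1 h. The inoculum was replaced by DMEM overlay with 1.2% Avicel, 2% FBS and varying test compound concentrations. After 2–3 days, plaques were fixed with 4% formaldehyde, stained with 0.5% crystal violet and counted, and IC50 was calculated. Data are means ± SD.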

[2] = system: CV-A16; test: Plaque reduction assay, CV-A16; format: cell-based, Coxsackievirus A16; conditions: read-out: IC50 against CV-A16 in plaque reduction assay
Method in brief: as §1

[3] = system: CV-A6; test: Plaque reduction assay, CV-A6; format: cell-based, Coxsackievirus A6; conditions: read-out: IC50 against CV-A6 in plaque reduction assay
Method in brief: as §1

[4] = system: CV-A10; test: Plaque reduction assay, CV-A10 in RD cells; format: cell-based, Coxsackievirus A10; conditions: read-out: IC50 against CV-A10 in plaque reduction assay
Method in brief: as §1

[5] = system: CV-A10; test: Plaque reduction assay, CV-A10 in Vero cells; format: cell-based, Coxsackievirus A10; conditions: read-out: IC50 against CV-A10 in plaque reduction assay
Method in brief: as §1

IC50 [1]: 210 ± 50 nM
IC50 [2]: 180 ± 20 nM
IC50 [3]: 220 ± 20 nM
IC50 [4]: 240 ± 40 nM
IC50 [5]: 1690 ± 620 nM
Compound: CC(C)C[C@H](NC(=O)OCc1ccccc1)C(=O)N[C@@H](CC1CCNC1=O)C(O)S(=O)(=O)O (some centres unmarked) [GC376]
